The nature of test [1]: Binding affinity to (alpha1)2beta1gammadelta nAChR in Torpedo californica electroplax by radioligand displacement assay. More on the design: species or system Tetronarce californica. Summed up: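 Torpedo californica electroplax membranes (60–70 µg) incubated with (±)-[3H]epibatidine and 6–9 test concentrations in HSS buffer, 90 min at 22 °C. 300 µM (−)-nicotine defined non-specific binding. PEI-presoaked glass fibre filtration, scintillation counting; duplicate to quadruplicate, 2–10 independent experiments.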
A general note: Loss of bound radioactivity is the signal in a displacement assay; it reports binding, not function.

Test [2] addresses Neuronal acetylcholine receptor subunit alpha-7 (Rattus norvegicus, UniProt Q05941). In words: Displacement of [3H]methyllycaconitine from rat forebrain alpha7 nAChR. A digest of the protocol: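 Competition binding on rat forebrain P2 membranes (60–70 µg protein) with [3H]MLA across 6–9 test concentrations. Incubation 120 min at 22 °C; 1 µM MLA defined non-specific binding. Samples filtered on PEI-presoaked glass fibre, scintillation-counted; duplicate to quadruplicate, 2–10 independent experiments.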

A short description of test [3]: Binding affinity to pig adrenal alpha3beta4 nAChR by radioligand displacement assay. Details: species or system Sus scrofa.
The target of test [4] is Neuronal acetylcholine receptor; alpha4/beta2 (Rattus norvegicus, UniProt P09483+P12390). In words: Displacement of [3H]-epibatidine from rat forebrain alpha4beta2 nAChR. A digest of the protocol: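 Rat forebrain P2 membranes (60 µg protein) in HSS buffer with 0.5 nM (±)-[3H]epibatidine and 6–9 test concentrations. Incubated 90 min at 22 °C; non-specific binding defined with 300 µM (−)-nicotine. Filtered through PEI-presoaked glass fibre filters and counted by liquid scintillation. Run in duplicate to quadruplicate, with 2–10 independent experiments.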
Chain of Neuronal acetylcholine receptor; alpha4/beta2 (P09483 whole entry): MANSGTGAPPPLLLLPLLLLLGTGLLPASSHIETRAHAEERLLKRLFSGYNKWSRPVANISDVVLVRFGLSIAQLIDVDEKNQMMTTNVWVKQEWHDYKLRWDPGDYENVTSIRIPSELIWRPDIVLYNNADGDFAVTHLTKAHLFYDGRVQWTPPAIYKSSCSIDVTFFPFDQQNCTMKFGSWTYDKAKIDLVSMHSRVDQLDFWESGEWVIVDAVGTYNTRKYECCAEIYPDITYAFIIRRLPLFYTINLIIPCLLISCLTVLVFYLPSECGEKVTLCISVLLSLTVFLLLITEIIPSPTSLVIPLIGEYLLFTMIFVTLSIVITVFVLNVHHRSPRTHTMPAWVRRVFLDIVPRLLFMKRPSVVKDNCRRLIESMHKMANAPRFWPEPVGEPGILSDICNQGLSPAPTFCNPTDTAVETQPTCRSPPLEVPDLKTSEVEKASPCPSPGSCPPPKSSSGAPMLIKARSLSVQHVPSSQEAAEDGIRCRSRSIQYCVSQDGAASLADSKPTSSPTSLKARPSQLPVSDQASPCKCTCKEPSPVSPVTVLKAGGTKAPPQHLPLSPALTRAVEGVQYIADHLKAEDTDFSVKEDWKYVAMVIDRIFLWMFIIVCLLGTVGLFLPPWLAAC
Chain of Neuronal acetylcholine receptor; alpha4/beta2 (P12390 whole entry): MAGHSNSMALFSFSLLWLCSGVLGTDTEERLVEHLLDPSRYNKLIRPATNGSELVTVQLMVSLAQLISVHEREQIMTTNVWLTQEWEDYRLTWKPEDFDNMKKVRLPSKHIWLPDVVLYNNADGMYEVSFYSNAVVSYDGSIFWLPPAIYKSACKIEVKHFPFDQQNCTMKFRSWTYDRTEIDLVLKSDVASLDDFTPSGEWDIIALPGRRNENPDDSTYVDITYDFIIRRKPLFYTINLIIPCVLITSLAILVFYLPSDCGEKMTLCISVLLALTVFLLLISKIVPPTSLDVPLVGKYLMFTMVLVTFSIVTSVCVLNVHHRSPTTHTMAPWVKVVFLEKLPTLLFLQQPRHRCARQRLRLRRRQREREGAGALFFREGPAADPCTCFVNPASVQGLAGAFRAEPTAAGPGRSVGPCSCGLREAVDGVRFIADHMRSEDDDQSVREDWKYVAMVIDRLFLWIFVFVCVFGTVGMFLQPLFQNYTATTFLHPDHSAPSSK

Chain of Neuronal acetylcholine receptor subunit alpha-7 (Q05941 whole entry): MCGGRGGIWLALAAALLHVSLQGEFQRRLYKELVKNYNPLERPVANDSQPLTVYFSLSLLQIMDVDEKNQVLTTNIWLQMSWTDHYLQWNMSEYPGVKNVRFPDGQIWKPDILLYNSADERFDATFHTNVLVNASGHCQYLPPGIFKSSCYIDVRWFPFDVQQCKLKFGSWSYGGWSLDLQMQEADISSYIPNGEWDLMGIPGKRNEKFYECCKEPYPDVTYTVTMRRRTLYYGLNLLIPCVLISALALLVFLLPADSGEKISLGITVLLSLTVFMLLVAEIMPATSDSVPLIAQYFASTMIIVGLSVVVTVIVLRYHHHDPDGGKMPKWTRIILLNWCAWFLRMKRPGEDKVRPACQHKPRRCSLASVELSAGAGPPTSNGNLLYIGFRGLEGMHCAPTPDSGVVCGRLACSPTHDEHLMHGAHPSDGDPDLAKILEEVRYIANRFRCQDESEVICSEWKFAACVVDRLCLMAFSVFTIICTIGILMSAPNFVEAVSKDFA

As a reminder, the Ki is the equilibrium dissociation constant of an inhibitor or competing ligand from its target. As to `O=c1cccc2n1C[C@@H]1CNC[C@H]2C1` [CYTISINICLINE], the Ki in test [1] came out at 1.3 µM; in test [2], 0.25 µM; in test [3], 0.019 µM.

As to `O=c1c(-c2cccnc2)ccc2n1C[C@@H]1CNC[C@H]2C1`, the inhibitory constant (Ki) is more than 5 µM in test [1], 0.00091 µM in test [4] and 1.1 µM in test [2].

For the origin of these results see ChEMBL document CHEMBL3091351, “The 3,7-diazabicyclo[3.3.1]nonane scaffold for subtype selective nicotinic acetylcholine receptor (nAChR) ligands. Part 1: the influence of different hydrogen bond acceptor systems on alkyl and (hetero)aryl substituents” (Bioorg Med Chem, 2013).
